According to ChEMBL document CHEMBL1137687, “Anti-HIV evaluation of benzo[d]isothiazole hydrazones” (Eur J Med Chem, 2009):

Assays:
[1] = Cytotoxicity against mock-infected human MT4 cells after 4 days by MTT assay; format: cell-based
Outline: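 Mock-infected MT-4 cells, 1 × 10⁴ per well in RPMI 1640 with 10% FCS, 37 °C, 5% CO₂. Exposed to serial compound dilutions from a 100 mM DMSO stock diluted in medium, in parallel with the antiviral assay. Viability read by MTT. CC₅₀ taken as concentration reducing viability of mock-infected cells by 50%.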

[2] = test system: Human immunodeficiency virus 1; experiment: Antiviral activity against wild type HIV1 3B assessed as protection as protection against virus-induced cytopathogenicity after 4 days by MTT assay; format: functional; conditions: Human immunodeficiency virus 1, 3B, 96 h
Outline: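 HIV-1 IIIB from supernatants of persistently infected H9/IIIB cells. MT-4 cells, 1 × 10⁴ per well in RPMI 1640 with 10% FCS, exposed to serial compound dilutions (100 mM DMSO stock diluted in medium). Virus inoculum sized in CCID₅₀ to give complete cytopathogenicity by day 4. Incubated at 37 °C, then viability read by MTT. EC₅₀ taken as concentration giving 50% protection from virus-induced cytopathogenicity.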

[3] = test system: Human immunodeficiency virus 1; experiment: Antiviral activity against NNRTI-resistant HIV1 with reverse transcriptase Y181C mutation in human MT4 cells assessed as protection against virus-induced cytopathogenicity after 4 days by MTT assay; format: functional, organism-based; conditions: Human immunodeficiency virus 1, MT4, 96 h
Outline: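 Y181C virus (NIH N119) came from an AZT-sensitive clinical isolate passaged in CEM then MT-4 cells with nevirapine; stock 1.2×10⁸ CCID50/mL. It infected 1×10⁴ MT-4 cells/well (RPMI 1640, 10% FCS, 37 °C, 5% CO2) with compound dilutions from 100 mM DMSO stock, at a dose giving full cytopathogenicity by day 4. Readout MTT; EC50 = 50% protection.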

[4] = test system: Human immunodeficiency virus 1; experiment: Antiviral activity against NNRTI-resistant HIV1 3B with reverse transcriptase K103N+Y181C mutation in human MT4 cells assessed as protection against virus-induced cytopathogenicity after 4 days by MTT assay; format: functional, organism-based; conditions: Human immunodeficiency virus 1, 3B, MT4, 96 h
Outline: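 MT-4 cells (RPMI 1640, 10% FCS, 37 °C, 5% CO2), 1×10⁴/well, with compound serial dilutions from 100 mM DMSO stock, infected with K103N+Y181C virus (NIH A17, from IIIB passaged in H9 cells with BI-RG 587; stock 2.1×10⁷ CCID50/mL) at dose giving full cytopathogenicity by day 4. MTT viability; EC50 = 50% protection.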

[5] = test system: Human immunodeficiency virus 1; experiment: Antiviral activity against NNRTI-resistant HIV1 3B with reverse transcriptase K103R+V179D+P225H mutation in human MT4 cells assessed as protection against virus-induced cytopathogenicity after 4 days by MTT assay; format: functional, organism-based; conditions: Human immunodeficiency virus 1, 3B, MT4, 96 h
Outline: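 K103R+V179D+P225H (EFV^R) virus, from IIIB passaged in MT-4 cells under efavirenz; stock 4.0×10⁷ CCID50/mL. Added to 1×10⁴ MT-4 cells/well (RPMI 1640, 10% FCS, 37 °C, 5% CO2) with compound dilutions from 100 mM DMSO stock, amount causing complete cytopathogenicity at day 4. Viability by MTT; EC50 = concentration giving 50% protection.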

Row | SMILES | CC50 at 96 h [1] [µM] | EC50 [2] [µM] | EC50 [3] [µM] | EC50 [4] [µM] | EC50 [5] [µM]
1 | O=c1c2ccccc2sn1/N=C/c1cccc(O)c1 | 15 | > 15 | > 15 | > 15 | > 15
2 | Cc1ccc2sn(/N=C/c3ccccc3[N+](=O)[O-])c(=O)c2c1 | > 100 | > 100 | > 100 | > 100 | 100
3 | Cc1ccc2sn(/N=C/c3cccc(Cl)c3)c(=O)c2c1 | 59 | > 59 | > 59 | > 59 | 25
4 | COc1cc(/C=N/n2sc3ccc(C)cc3c2=O)ccc1O | 16 | > 16 | > 16 | > 16 | > 16
5 | O=c1c2ccccc2sn1/N=C/c1ccccc1 | 17 | 11 | > 17 | > 17 | 8.6
6 | O=c1c2ccccc2sn1/N=C/c1ccc2c(c1)OCO2 | 17 | > 17 | > 17 | > 17 | > 17
7 | O=c1c2ccccc2sn1/N=C/c1ccc(O)cc1 | 18 | > 18 | > 18 | > 18 | 8.4
8 | COc1ccc(/C=N/n2sc3ccc(C)cc3c2=O)cc1 | 55 | > 55 | > 55 | > 55 | > 55
9 | Cc1ccc2sn(/N=C/c3ccc(Cl)cc3)c(=O)c2c1 | 57 | 24 | 22 | 33 | 11
10 | O=c1c2ccccc2sn1/N=C/c1cccc(Cl)c1 | > 100 | 100 | ≥ 100 | ≥ 100 | 68
11 | Cc1ccc2sn(/N=C/c3ccccc3Cl)c(=O)c2c1 | > 100 | 82 | 100 | > 100 | 79
12 | Cc1ccc2sn(/N=C/c3ccc([N+](=O)[O-])cc3[N+](=O)[O-])c(=O)c2c1 | > 100 | > 100 | > 100 | > 100 | > 100
13 | O=c1c2ccccc2sn1/N=C/c1ccc(O)cc1O | 21 | > 21 | > 21 | > 21 | > 21
14 | Cc1ccc2sn(/N=C/c3cccc(O)c3)c(=O)c2c1 | 16 | > 16 | > 16 | > 16 | 8.4
15 | O=c1c2ccccc2sn1/N=C/c1ccc([N+](=O)[O-])cc1 | > 100 | 45 | 29 | 36 | 33
16 | Cc1ccc2sn(/N=C/c3ccccc3O)c(=O)c2c1 | 30 | > 30 | > 30 | > 30 | > 30
17 | O=c1c2ccccc2sn1/N=C/c1ccccc1F | 20 | ≥ 11 | > 20 | > 20 | > 20
18 | O=c1c2ccccc2sn1/N=C/c1ccccc1[N+](=O)[O-] | 68 | 19 | 20 | 33 | 20
19 | Cc1ccc2sn(/N=C/c3ccc(O)c(O)c3)c(=O)c2c1 | 49 | > 49 | > 49 | > 49 | > 49
20 | Cc1ccc2sn(/N=C/c3ccccc3F)c(=O)c2c1 | 18 | > 18 | > 18 | > 18 | > 18
21 | Cc1ccc2sn(/N=C/c3ccccc3)c(=O)c2c1 | 44 | ≥ 33 | ≥ 33 | > 44 | ≥ 33
